≈ marks a conversion by molar mass, not a printed value. Calls of active or inactive are those of the source. The rule behind the calls is not given here.
Assays:
Proteus vulgaris = test: Antibacterial activity against Proteus vulgaris after 18 to 22 hrs by broth microdilution method; type: functional
Outline: (§1)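 Clinical respiratory-tract isolates from patients, subcultured for purity and identified conventionally. Broth microdilution per NCCLS in Mueller–Hinton II broth; each plate had growth controls (bacteria, no compound) and medium-only controls. Incubation 18–22 h at 35 °C. MIC taken as the lowest concentration giving complete growth inhibition by unaided eye.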

[Candida] sake = Antifungal activity against Candida sake after 24 hrs by broth microdilution method; type: functional; settings: Fermentozyma sake
Outline: (§2)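 Candida isolates from respiratory-tract specimens, tested by NCCLS broth microdilution in Sabouraud dextrose broth. Serial compound dilutions inoculated to 10³/mL, with fungus-only and medium-only controls. Incubated 24 h at 37 °C. MIC was the lowest concentration with complete visible growth inhibition.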

Enterobacter = test: Antibacterial activity against Enterobacter after 18 to 22 hrs by broth microdilution method; type: functional; outline: as §1
Escherichia coli = test: Antibacterial activity against Escherichia coli after 18 to 22 hrs by broth microdilution method; type: functional; outline: as §1
Citrobacter freundii = test: Antibacterial activity against Citrobacter freundii after 18 to 22 hrs by broth microdilution method; type: functional; outline: as §1
Candida albicans = test: Antifungal activity against Candida albicans after 24 hrs by broth microdilution method; type: functional; outline: as §2
[1] = tested on: Staphylococcus haemolyticus; test: Antibacterial activity against Staphylococcus haemolyticus after 18 to 22 hrs by broth microdilution method; type: functional; outline: as §1
Staphylococcus aureus = test: Antibacterial activity against Staphylococcus aureus after 18 to 22 hrs by broth microdilution method; type: functional; outline: as §1
AGS [2] = test: Antiinflammatory activity in human AGS cells assessed as inhibition of IL-8 production at 5 ug/mL after 24 hrs; type: functional, cell-based
Outline: (§3)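 AGS gastric adenocarcinoma cells were grown in F-12K with 10% FBS. They were seeded at 1 × 10⁵/mL for 24 h, preincubated 1 h with compound at 5 or 0.5 µg/mL, then exposed to H. pylori.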

Klebsiella pneumoniae = test: Antibacterial activity against Klebsiella pneumoniae after 18 to 22 hrs by broth microdilution method; type: functional; outline: as §1
Klebsiella oxytoca = test: Antibacterial activity against Klebsiella oxytoca after 18 to 22 hrs by broth microdilution method; type: functional; outline: as §1
[3] = tested on: Staphylococcus epidermidis; test: Antibacterial activity against Staphylococcus epidermidis after 18 to 22 hrs by broth microdilution method; type: functional; outline: as §1
[4] = Solubility of the compound in DMSO at 0.0039 to 128 ug/mL; type: physicochemical
Pichia kudriavzevii = test: Antifungal activity against Candida krusei after 24 hrs by broth microdilution method; type: functional; outline: as §2
AGS [5] = test: Antiinflammatory activity in human AGS cells assessed as inhibition of IL-8 production at 0.5 ug/mL after 24 hrs; type: functional, cell-based; outline: as §3
Klebsiella aerogenes = test: Antibacterial activity against Enterobacter aerogenes after 18 to 22 hrs by broth microdilution method; type: functional; outline: as §1
Enterococcus faecalis = test: Antibacterial activity against Streptococcus faecalis after 18 to 22 hrs by broth microdilution method; type: functional; outline: as §1
Staphylococcus hominis = test: Antibacterial activity against Staphylococcus hominis after 18 to 22 hrs by broth microdilution method; type: functional; outline: as §1
Helicobacter pylori [6] = test: Antibacterial activity against metronidazole-resistant Helicobacter pylori NCTC 11637 after 72 hrs by agar dilution method; type: functional; settings: NCTC 11637, 72 h
Outline: (§4)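 H. pylori clinical isolates (ATCC 43504 control each session) stored at -80 °C and subcultured twice on Columbia agar with 10% horse serum and 0.25% yeast extract. Suspensions of 0.5 McFarland were spotted by Steer's replicator at about 5 × 10⁵ CFU/spot onto agar with twofold compound dilutions. Plates were incubated 72 h at 37 °C in 10% CO₂. MIC was the lowest concentration without visible growth.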

[7] = Cytotoxicity against human EAhy926 cells assessed as cell survival at 5 ug/mL after 24 hrs by trypan blue exclusion assay; type: cell-based, EA.hy 926; settings: read-out: Survival
Outline: (§5)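 EAhy cells in DMEM (high glucose) with 10% FBS, at 1 × 10⁵/mL in exponential growth and 60–70% confluent, were exposed 24 h at 37 °C to compounds from DMSO stocks (final DMSO ≤0.5%). Controls were cells alone or with DMSO, and 1 mM sodium nitroprusside as positive control. Cells were scraped, mixed 1:1 with 0.4% Trypan blue and counted on a hemocytometer by two operators. Result given as % viable cells.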

Helicobacter pylori [8] = test: Antibacterial activity against metronidazole-resistant Helicobacter pylori isolate 1 after 72 hrs by agar dilution method; type: functional; settings: isolate 1, 72 h; outline: as §4
Helicobacter pylori [9] = test: Antibacterial activity against metronidazole-resistant Helicobacter pylori isolate 20 after 72 hrs by agar dilution method; type: functional; settings: isolate 20, 72 h; outline: as §4
[10] = Cytotoxicity against human EAhy926 cells assessed as cell survival at 50 ug/mL after 24 hrs by trypan blue exclusion assay; type: cell-based, EA.hy 926; settings: read-out: Survival; outline: as §5
[11] = Cytotoxicity against human EAhy926 cells assessed as cell survival at 0.5 ug/mL after 24 hrs by MTT assay; type: cell-based, EA.hy 926; settings: read-out: Survival
Helicobacter pylori [12] = test: Antibacterial activity against metronidazole-resistant Helicobacter pylori isolate 8 after 72 hrs by agar dilution method; type: functional; settings: isolate 8, 72 h; outline: as §4
AGS (Homo sapiens) = test: Cytotoxicity against human AGS cells assessed as cell survival at 50 ug/mL after 24 hrs by MTT assay
[13] = Cytotoxicity against human EAhy926 cells assessed as cell survival at 5 ug/mL after 24 hrs by MTT assay; type: cell-based, EA.hy 926; settings: read-out: Survival
[14] = Cytotoxicity against human EAhy926 cells assessed as cell survival at 0.05 ug/mL after 24 hrs by trypan blue exclusion assay; type: cell-based, EA.hy 926; settings: read-out: Survival; outline: as §5
Helicobacter pylori [15] = test: Antibacterial activity against metronidazole-resistant Helicobacter pylori isolate 18 after 72 hrs by agar dilution method; type: functional; settings: isolate 18, 72 h; outline: as §4
[16] = Cytotoxicity against human EAhy926 cells assessed as cell survival at 0.5 ug/mL after 24 hrs by trypan blue exclusion assay; type: cell-based, EA.hy 926; settings: read-out: Survival; outline: as §5
Helicobacter pylori [17] = test: Antibacterial activity against Helicobacter pylori ATCC 43504 clinical isolates after 72 hrs by agar dilution method; type: functional; settings: ATCC 43504, 72 h
Outline: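 Agar dilution per NCCLS. Twenty clinical strains from duodenal ulcer or gastritis patients, with ATCC 43504 as control in each session, were subcultured twice on Columbia agar plus 10% horse serum and 0.25% yeast extract (72 h, 37 °C, 10% CO₂). Inoculum of 0.5 McFarland in Wilkins Chalgren broth, about 5 × 10⁵ CFU/spot by Steer's replicator. Plates held twofold compound dilutions down to 0.0039 µg/mL and were incubated 72 h at 37 °C, 10% CO₂. MIC was the lowest concentration inhibiting visible growth.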

Compound | MIC (Proteus vulgaris) [µg/mL] | MIC ([Candida] sake) [µg/mL] | MIC (Enterobacter) [µg/mL] | MIC (Escherichia coli) [µg/mL] | MIC (Citrobacter freundii) [µg/mL] | MIC (Candida albicans) [µg/mL] | MIC [1] [µg/mL] | MIC (Staphylococcus aureus) [µg/mL] | inhibition (AGS [2]) | MIC (Klebsiella pneumoniae) [µg/mL] | MIC (Klebsiella oxytoca) [µg/mL] | MIC [3] [µg/mL] | MIC (Pichia kudriavzevii) [µg/mL] | inhibition (AGS [5]) | MIC (Klebsiella aerogenes) [µg/mL] | MIC (Enterococcus faecalis) [µg/mL] | MIC (Staphylococcus hominis) [µg/mL] | MIC (Helicobacter pylori [6]) [µg/mL] | viability at 24 h, 5 ug/mL [7] [%] | MIC (Helicobacter pylori [8]) [µg/mL] | further results
CCOC(=O)c1ccc(NC(=O)c2cc3cc([N+](=O)[O-])ccc3oc2=O)cc1 | > 128 | > 128 | > 128 | > 128 | > 128 | > 128 | > 128 | > 128 | inactive | > 128 | > 128 | > 128 | > 128 | inactive | > 128 | > 128 | > 128 | – | – | – | solubility [4]: Insoluble
CCOC(=O)c1ccc(NC(=O)c2cc3cc(Br)cc(Cl)c3oc2=O)cc1 | > 128 | > 128 | > 128 | > 128 | > 128 | > 128 | > 128 | > 128 | inactive | > 128 | > 128 | > 128 | > 128 | inactive | > 128 | > 128 | > 128 | 16 (≈ 35.5 µM) | 71 | 8 (≈ 17.8 µM) | MIC (Helicobacter pylori [9]): 8 µg/mL (≈ 17.8 µM); viability at 24 h, 50 ug/mL [10]: 58%; viability at 24 h, 0.5 ug/mL [11]: 98%; MIC (Helicobacter pylori [12]): 4 µg/mL (≈ 8.88 µM); viability at 24 h, 50 ug/mL (AGS (Homo sapiens)): 64%; viability at 24 h, 5 ug/mL [13]: 75%; viability at 24 h, 0.05 ug/mL [14]: 94%; MIC (Helicobacter pylori [15]): 8 µg/mL (≈ 17.8 µM); viability at 24 h, 0.5 ug/mL [16]: 86%; MIC50 (Helicobacter pylori [17]): 8 µg/mL (≈ 17.8 µM); MIC90 (Helicobacter pylori [17]): 16 µg/mL (≈ 35.5 µM)
CCOC(=O)c1ccc(NC(=O)c2cc3ccc(O)cc3oc2=O)cc1 | > 128 | > 128 | > 128 | > 128 | > 128 | > 128 | > 128 | > 128 | inactive | > 128 | > 128 | > 128 | > 128 | inactive | > 128 | > 128 | > 128 | 8 (≈ 22.6 µM) | 92 | 8 (≈ 22.6 µM) | MIC (Helicobacter pylori [9]): 2 µg/mL (≈ 5.66 µM); viability at 24 h, 50 ug/mL [10]: 64%; viability at 24 h, 0.5 ug/mL [11]: 99%; MIC (Helicobacter pylori [12]): 4 µg/mL (≈ 11.3 µM); viability at 24 h, 50 ug/mL (AGS (Homo sapiens)): 78%; viability at 24 h, 5 ug/mL [13]: 82%; viability at 24 h, 0.05 ug/mL [14]: 96%; MIC (Helicobacter pylori [15]): 8 µg/mL (≈ 22.6 µM); viability at 24 h, 0.5 ug/mL [16]: 95%; MIC50 (Helicobacter pylori [17]): 8 µg/mL (≈ 22.6 µM); MIC90 (Helicobacter pylori [17]): 8 µg/mL (≈ 22.6 µM)
O=C(O)c1ccc(NC(=O)c2cc3ccc(O)cc3oc2=O)cc1 | > 128 | > 128 | > 128 | > 128 | > 128 | > 128 | > 128 | > 128 | inactive | > 128 | > 128 | > 128 | > 128 | inactive | > 128 | > 128 | > 128 | 8 (≈ 24.6 µM) | 92 | 8 (≈ 24.6 µM) | MIC (Helicobacter pylori [9]): 8 µg/mL (≈ 24.6 µM); viability at 24 h, 50 ug/mL [10]: 82%; viability at 24 h, 0.5 ug/mL [11]: 99%; MIC (Helicobacter pylori [12]): 4 µg/mL (≈ 12.3 µM); viability at 24 h, 50 ug/mL (AGS (Homo sapiens)): 77%; viability at 24 h, 5 ug/mL [13]: 99%; viability at 24 h, 0.05 ug/mL [14]: 98%; MIC (Helicobacter pylori [15]): 8 µg/mL (≈ 24.6 µM); viability at 24 h, 0.5 ug/mL [16]: 93%; MIC50 (Helicobacter pylori [17]): 8 µg/mL (≈ 24.6 µM); MIC90 (Helicobacter pylori [17]): 16 µg/mL (≈ 49.2 µM)
CCOC(=O)c1ccc(NC(=O)c2cc3cc(C)ccc3oc2=O)cc1 | > 128 | > 128 | > 128 | > 128 | > 128 | > 128 | > 128 | > 128 | inactive | > 128 | > 128 | > 128 | > 128 | inactive | > 128 | > 128 | > 128 | 4 (≈ 11.4 µM) | 59 | 8 (≈ 22.8 µM) | MIC (Helicobacter pylori [9]): 2 µg/mL (≈ 5.69 µM); viability at 24 h, 50 ug/mL [10]: 14%; viability at 24 h, 0.5 ug/mL [11]: 99%; MIC (Helicobacter pylori [12]): 8 µg/mL (≈ 22.8 µM); viability at 24 h, 50 ug/mL (AGS (Homo sapiens)): 63%; viability at 24 h, 5 ug/mL [13]: 81%; viability at 24 h, 0.05 ug/mL [14]: 80%; MIC (Helicobacter pylori [15]): 2 µg/mL (≈ 5.69 µM); viability at 24 h, 0.5 ug/mL [16]: 77%; MIC50 (Helicobacter pylori [17]): 4 µg/mL (≈ 11.4 µM); MIC90 (Helicobacter pylori [17]): 8 µg/mL (≈ 22.8 µM)
